Test results as given in ChEMBL document CHEMBL3244146, “Pyranenamines: a new series of antiallergic compounds” (1979).

Experiments:
Rattus norvegicus [1] = test: Antiallergic activity in po dosed rat assessed as inhibition of egg albumin-induced passive cutaneous anaphylaxis treated for 15 mins followed by egg albumin-challenge measured after 30 mins; type: functional; conditions: read-out: ID50 (the source's name)
How it was run: (§1)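 Oral PCA in rats: intradermal antiserum at four back sites (dose giving ~12×12 mm wheal), compound po 48 h later, 15 min before iv challenge with 0.5 mL saline containing 5 mg Evans blue plus 5 mg egg albumin; skin bluing read 30 min after challenge on two axes per wheal; six rats per dose versus ≥6 vehicle controls; percent inhibition from mean wheal size, one-sided t test.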

[2] = Antiallergic activity in passively sensitized rhesus monkey lungs assessed as inhibition of antigen-induced slow reacting substance of anaphylaxis release at 6.6 x 10^-6 M relative to control; type: functional, Macaca mulatta, Lung
How it was run: (§2)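 Passively sensitized fragmented lung from a young adult male rhesus monkey, challenged with IgE-antihuman IgE; histamine release measured fluorometrically and SRS-A estimated by guinea pig ileum bioassay; inhibition relative to control; replicates given as number of separate lung preparations.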

Lung [3] = test: Antiallergic activity in passively sensitized albino rat lungs assessed as inhibition of antigen-induced histamine release at 1.6 x 10^-4 M by fluorometric analysis relative to control; type: functional
How it was run: (§3)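 Fragmented lung from adult male Charles River albino rats, passively sensitized, then antigen-challenged with compound present; released histamine measured fluorometrically; inhibition reported relative to control, with replicate count given as number of separate lung preparations.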

Rattus norvegicus [4] = test: Antiallergic activity in iv dosed rat assessed as inhibition of egg albumin-induced passive cutaneous anaphylaxis treated for 30 secs followed by egg albumin-challenge measured after 30 mins; type: functional; conditions: 0.5 h, read-out: ID50 (the source's name)
[5] = Antiallergic activity in passively sensitized rhesus monkey lungs assessed as inhibition of antigen-induced histamine release at 1.6 x 10^-4 M by fluorometric analysis relative to control; type: functional, Macaca mulatta, Lung; how it was run: as §2
Lung [6] = test: Antiallergic activity in passively sensitized albino rat lungs assessed as inhibition of antigen-induced histamine release at 6.6 x 10^-7 M by fluorometric analysis relative to control; type: functional; how it was run: as §3
[7] = Antiallergic activity in passively sensitized rhesus monkey lungs assessed as inhibition of antigen-induced slow reacting substance of anaphylaxis release at 1.6 x 10^-4 M relative to control; type: functional, Macaca mulatta, Lung; how it was run: as §2
Lung [8] = test: Antiallergic activity in passively sensitized albino rat lungs assessed as inhibition of antigen-induced histamine release at 6.6 x 10^-6 M by fluorometric analysis relative to control; type: functional; how it was run: as §3
[9] = Antiallergic activity in passively sensitized rhesus monkey lungs assessed as inhibition of antigen-induced histamine release at 3.3 x 10^-5 M by fluorometric analysis relative to control; type: functional, Macaca mulatta, Lung; how it was run: as §2
[10] = Antiallergic activity in passively sensitized rhesus monkey lungs assessed as inhibition of antigen-induced slow reacting substance of anaphylaxis release at 3.3 x 10^-5 M relative to control; type: functional, Macaca mulatta, Lung; how it was run: as §2
[11] = Antiallergic activity in passively sensitized rhesus monkey lungs assessed as inhibition of antigen-induced histamine release at 6.6 x 10^-6 M by fluorometric analysis relative to control; type: functional, Macaca mulatta, Lung; how it was run: as §2
Rattus norvegicus [12] = test: Antiallergic activity in rat assessed as inhibition of egg albumin-induced passive cutaneous anaphylaxis at 50 mg/kg, po treated for 15 mins followed by egg albumin-challenge measured after 30 mins relative to control; type: functional; how it was run: as §1
Rattus norvegicus [13] = test: Antiallergic activity in rat assessed as inhibition of egg albumin-induced passive cutaneous anaphylaxis at 100 mg/kg, iv treated for 30 secs followed by egg albumin-challenge measured after 30 mins relative to control; type: functional; conditions: 0.5 h
[14] = Antiallergic activity in passively sensitized rhesus monkey lungs assessed as inhibition of antigen-induced histamine release at 1 x 10^-5 M by fluorometric analysis relative to control; type: functional, Macaca mulatta, Lung; how it was run: as §2
Rattus norvegicus [15] = test: Antiallergic activity in rat assessed as inhibition of egg albumin-induced passive cutaneous anaphylaxis at 25 mg/kg, po treated for 15 mins followed by egg albumin-challenge measured after 30 mins relative to control; type: functional; how it was run: as §1
[16] = Antiallergic activity in passively sensitized rhesus monkey lungs assessed as inhibition of antigen-induced slow reacting substance of anaphylaxis release at 1 x 10^-5 M relative to control; type: functional, Macaca mulatta, Lung; how it was run: as §2
Lung [17] = test: Antiallergic activity in passively sensitized albino rat lungs assessed as inhibition of antigen-induced histamine release at 1 x 10^-8 M by fluorometric analysis relative to control; type: functional; how it was run: as §3
Lung [18] = test: Antiallergic activity in passively sensitized albino rat lungs assessed as inhibition of antigen-induced histamine release at 1 x 10^-9 M by fluorometric analysis relative to control; type: functional; how it was run: as §3
[19] = Antiallergic activity in passively sensitized rhesus monkey lungs assessed as inhibition of antigen-induced slow reacting substance of anaphylaxis release at 5 x 10^-6 M relative to control; type: functional, Macaca mulatta, Lung; how it was run: as §2
[20] = Antiallergic activity in passively sensitized rhesus monkey lungs assessed as inhibition of antigen-induced histamine release at 5 x 10^-5 M by fluorometric analysis relative to control; type: functional, Macaca mulatta, Lung; how it was run: as §2
[21] = Antiallergic activity in passively sensitized rhesus monkey lungs assessed as inhibition of antigen-induced slow reacting substance of anaphylaxis release at 5 x 10^-5 M relative to control; type: functional, Macaca mulatta, Lung; how it was run: as §2
Rattus norvegicus [22] = test: Antiallergic activity in rat assessed as inhibition of egg albumin-induced passive cutaneous anaphylaxis at 0.2 mg/kg, iv treated for 30 secs followed by egg albumin-challenge measured after 30 mins relative to control; type: functional; conditions: 0.5 h
[23] = Antiallergic activity in passively sensitized rhesus monkey lungs assessed as inhibition of antigen-induced histamine release at 5 x 10^-6 M by fluorometric analysis relative to control; type: functional, Macaca mulatta, Lung; how it was run: as §2
Lung [24] = test: Antiallergic activity in passively sensitized albino rat lungs assessed as inhibition of antigen-induced histamine release at 1 x 10^-7 M by fluorometric analysis relative to control; type: functional; how it was run: as §3
Lung [25] = test: Antiallergic activity in passively sensitized albino rat lungs assessed as inhibition of antigen-induced histamine release at 1 x 10^-6 M by fluorometric analysis relative to control; type: functional; how it was run: as §3
Lung [26] = test: Antiallergic activity in passively sensitized albino rat lungs assessed as inhibition of antigen-induced histamine release at 1 x 10^-5 M by fluorometric analysis relative to control; type: functional; how it was run: as §3
[27] = Antiallergic activity in passively sensitized rhesus monkey lungs assessed as inhibition of antigen-induced slow reacting substance of anaphylaxis release at 1 x 10^-6 M relative to control; type: functional, Macaca mulatta, Lung; how it was run: as §2
[28] = Antiallergic activity in passively sensitized rhesus monkey lungs assessed as inhibition of antigen-induced histamine release at 1 x 10^-6 M by fluorometric analysis relative to control; type: functional, Macaca mulatta, Lung; how it was run: as §2
[29] = Antiallergic activity in passively sensitized rhesus monkey lungs assessed as inhibition of antigen-induced slow reacting substance of anaphylaxis release at 1 x 10^-4 M relative to control; type: functional, Macaca mulatta, Lung; how it was run: as §2
[30] = Antiallergic activity in passively sensitized rhesus monkey lungs assessed as inhibition of antigen-induced histamine release at 1 x 10^-4 M by fluorometric analysis relative to control; type: functional, Macaca mulatta, Lung; how it was run: as §2
Rattus norvegicus [31] = test: Ratio of DSCG ID50 to compound ID50 for antiallergic activity in iv dosed rat; type: functional

CC(=O)C1=C(O)/C(=C(\C)Nc2ccc(O)cc2)C(=O)OC1=O
ED50 (Rattus norvegicus [1]): 29 mg/kg
inhibition (INH) [2]: 8.6%
inhibition (INH) (Lung [3]): 45%
ED50 (Rattus norvegicus [4]): 1.3 mg/kg
inhibition (INH) [5]: 59%
inhibition (INH) (Lung [6]): 34%
inhibition (INH) [7]: 51%
inhibition (INH) (Lung [8]): 44%
inhibition (INH) [9]: 50%
inhibition (INH) [10]: 33%
inhibition (INH) [11]: 18%

CCC(=O)Nc1cc(NC(=O)CC)cc(N/C(C)=C2\C(=O)OC(=O)C(C(C)=O)=C2O)c1
inhibition in vivo at 50 mg/kg (Rattus norvegicus [12]): 14%
ED50 (Rattus norvegicus [4]): 0.003 mg/kg

CC(=O)C1=C(O)/C(=C(\C)Nc2ccc(N(C)C)cc2)C(=O)OC1=O
inhibition in vivo at 100 mg/kg (Rattus norvegicus [13]): 11%

CC(=O)Nc1cc(N/C(C)=C2\C(=O)OC(=O)C(C(C)=O)=C2O)ccc1O
inhibition (INH) [14]: -31%
inhibition in vivo at 25 mg/kg (Rattus norvegicus [15]): 50%
inhibition (INH) [16]: 5%
inhibition (INH) (Lung [17]): 53%
inhibition (INH) (Lung [18]): 43%
inhibition (INH) [19]: -11%
inhibition (INH) [20]: 25%
inhibition (INH) [21]: 33%
inhibition in vivo at 0.2 mg/kg (Rattus norvegicus [22]): 50%
inhibition (INH) [23]: -32%
inhibition (INH) (Lung [24]): 88%
inhibition (INH) (Lung [25]): 76%
inhibition (INH) (Lung [26]): 86%

CC(=O)C1=C(O)/C(=C(\C)Nc2cc(NS(C)(=O)=O)cc(NS(C)(=O)=O)c2)C(=O)OC1=O
inhibition in vivo at 50 mg/kg (Rattus norvegicus [12]): 9%
ED50 (Rattus norvegicus [4]): 0.3 mg/kg

CC(=O)C1=C(O)/C(=C(\C)Nc2cc(NC(=O)C(O)CO)cc(NC(=O)C(O)CO)c2)C(=O)OC1=O (centres undefined)
inhibition (INH) [14]: -20%
inhibition (INH) [27]: -7%
ED50 (Rattus norvegicus [1]): 2.9 mg/kg
inhibition (INH) [16]: -0.5%
inhibition (INH) [28]: -30%
ED50 (Rattus norvegicus [4]): 0.0009 mg/kg
inhibition (INH) [29]: 7%
inhibition (INH) [30]: 7%
Ratio (Rattus norvegicus [31]): 1000

CC(=O)C1=C(O)/C(=C(\C)Nc2cc(N)cc(O)c2)C(=O)OC1=O.Cl
inhibition (INH) [14]: -0.7%
ED50 (Rattus norvegicus [1]): 8 mg/kg
inhibition (INH) [16]: 5%
ED50 (Rattus norvegicus [4]): 0.5 mg/kg
inhibition (INH) [29]: 18%
inhibition (INH) [30]: 24%
